According to ChEMBL document CHEMBL5107962, “Covalent sortase A inhibitor ML346 prevents Staphylococcus aureus infection of Galleria mellonella” (RSC Med Chem, 2022):
Calls of active or inactive are those of the source. No cut-off for these calls is given here.

Assays:
[1] = tested on: Sortase A (Staphylococcus aureus), Q9S446 [UNDEFINED MUTATION]; test: (§1) Irreversible inhibition of recombinant Staphylococcus aureus sortase A deltaN24 expressed in Escherichia coli BL21(DE3) cells using Abz-LPATG-Dnp as substrate assessed as increase in Km preincubated for 60 mins followed by substrate addition and measured every 1 min for 15 mins by FRET-based assay; conditions: time 75.0 min
In short: (§2)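 SrtA (5 µM) incubated 1 h at room temperature with compound or DMSO, then inhibitor removed by centrifugal filtration. Aliquots taken before and after filtration were assayed with Abz-LPATG-Dnp (0.78–200 µM for Sa enzyme, 0.2–50 µM for Sp enzyme) at ex 309/em 420 nm for 15 min. Km fitted; MTSET as control; triplicates, run in duplicate.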

[2] = as §1, with “Streptococcus pyogenes” for “Staphylococcus aureus”, “deltaN81” for “deltaN24”, “inactivation constant” for “increase in Km”, “fluorescence intensity based” for “FRET-based”
In short: (§3)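 Variable inhibitor concentrations incubated with SaSrtAΔN24 or SpSrtAΔN81 for different times, followed by FRET enzyme kinetics with Abz-LPATG-Dnp. kobs fitted as kinact × [I]/(KI + [I]) to give kinact and KI.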

[3] = Toxicity in Galleria mellonella larvae assessed as creamy colour appearance measured after 120 hrs
In short: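 G. mellonella larvae (2-2.5 cm, creamy), starved 24 h, injected with 10 µL compound in vehicle (5% DMSO, 20% PEG300, 75% PBS with 6.6% solutol HS-15). Kept at 37 °C; survival and appearance recorded over 120 h with photography. Three independent experiments.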

Staphylococcus aureus [4] = test: Irreversible inhibition of recombinant Staphylococcus aureus sortase A deltaN24 C184A mutant expressed in Escherichia coli BL21(DE3) cells assessed as thermal stabilization by measuring change in melting temperature incubated for 15 mins by Nano DSF assay
In short: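 40 µg SaSrtAΔN24 (wild type or C184A) in 100 µL 50 mM Tris-HCl pH 9.0, 150 mM NaCl, 5 mM CaCl2 incubated with compound for 15 min at room temperature, then centrifuged. Label-free nanoDSF read at 330/350 nm while ramping 30–90 °C at 2 °C per min. Tm taken from the first derivative of the ratio.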

Staphylococcus aureus [5] = test: Anti-virulence activity against Staphylococcus aureus Newman harbouring deltasrtA mutant assessed as decrease in cell-wall anchored SpA level at 25 to 200 uM by FITC-labelled human IgG based […]; format: functional, organism-based; conditions: dose 25-200 µM
In short: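 S. aureus grown in TSB (1:1000 dilution) with inhibitor until A600 1.0. Washed cells incubated with FITC-labelled human IgG in PBS for 30 min at room temperature in the dark, rinsed, and read by fluorescence. Three technical replicates, three independent experiments. Mean ± SEM, unpaired two-tailed Student's t test (n = 3).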

Sortase A [6] = molecular target: T1, Sortase A (Staphylococcus aureus, UniProt Q9S446); test: Irreversible inhibition of recombinant Staphylococcus aureus sortase A deltaN24 expressed in Escherichia coli BL21(DE3) cells using Abz-LPATG-Dnp as substrate preincubated for 10 mins followed by substrate addition and measured every 1 min for 15 mins by FRET-based assay
In short: (§4)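 SaSrtAΔN24 preincubated with compound for 10, 20, 40 or 60 min before FRET IC50 determination with Abz-LPATG-Dnp in Tris pH 7.5, NaCl, CaCl2 buffer.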

Staphylococcus aureus [7] = test: […] activity against compound pretreated wild type Staphylococcus aureus Newman infected in Galleria mellonella larvae assessed as pathogenicity by measuring melanization after 24 hrs of bacterial injection; format: functional, organism-based
In short: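 S. aureus diluted 1:1000 with or without compound and grown to A600 1.0. 10 µL of a 1 × 10^7 CFU mL-1 PBS suspension injected into the last proleg of starved larvae, held at 37 °C. Larvae chilled on ice and photographed at 24 h to score melanization. ΔsrtA strain used as control.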

Sortase A [8] = molecular target: T1, Sortase A; test: Inhibition of recombinant Staphylococcus aureus sortase A deltaN24 transpeptidation expressed in Escherichia coli BL21 (DE3) cells using Abz-LPATG-Dnp as substrate preincubated for 20 mins followed by substrate addition and measured every 1 min for 15 mins by FRET assay
In short: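 His-tagged enzyme purified by Ni-NTA and gel filtration. 1 µM SrtA preincubated with compound (0.05–50 µM) for 20 min at room temperature in 50 mM Tris-HCl pH 7.5, 150 mM NaCl, 5 mM CaCl2. Reaction started with 10 µM Abz-LPATG-Dnp, read at ex 309/em 420 nm. IC50 from a sigmoidal dose–response fit; triplicates, two experiments.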

[9] = Irreversible inhibition of recombinant Streptococcus pyogenes sortase A deltaN81 expressed in Escherichia coli BL21(DE3) cells using Abz-LPATG-Dnp as substrate preincubated for 20 mins followed by substrate addition and measured every 1 min for 15 mins by FRET-based assay
[10] = Inhibition of recombinant Streptococcus pyogenes sortase A deltaN81 transpeptidation expressed in Escherichia coli BL21 (DE3) cells using IsdA64 to 323 as substrate preincubated for 20 mins followed by substrate addition and measured after 1.5 hrs by SDS-PAGE-based assay
In short: (§5)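 SrtA (200 µg mL-1) preincubated with inhibitor (1–50 µM) for 20 min at room temperature in Tris pH 7.5, NaCl, CaCl2 buffer. IsdA64-323 (300 µg mL-1 final) and 3 mM (Gly)3 added, incubated at 37 °C for 1.5 h, then run on 12% SDS-PAGE. IC50 from band quantification of precursor and mature product. Two independent experiments.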

Staphylococcus aureus [11] = test: Antibacterial activity against Staphylococcus aureus USA300 assessed as inhibition of bacterial growth incubated for 16 to 18 hrs; format: functional; conditions: time 16-18 hrs
In short: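 Broth microdilution: S. aureus in TSB, E. coli in LB. Overnight cultures diluted 1:1000, grown at 37 °C to A600 0.6, then diluted 1:400 into two-fold compound dilutions. Incubated 16–18 h at 37 °C without shaking. MIC taken as the lowest concentration with no visible growth. Two independent experiments.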

[12] = tested on: Sortase A (Staphylococcus aureus), Q9S446 [UNDEFINED MUTATION]; test: as §1, with “[…]” for “increase in Km”, “fluorescence intensity based” for “FRET-based”; conditions: time 75.0 min; in short: as §3
Sortase A [13] = molecular target: T1, Sortase A; test: Irreversible inhibition of recombinant Staphylococcus aureus sortase A deltaN24 expressed in Escherichia coli BL21(DE3) cells using Abz-LPATG-Dnp as substrate preincubated for 20 mins followed by substrate addition and measured every 1 min for 15 mins by FRET-based assay; in short: as §4
Sortase A [14] = molecular target: T1, Sortase A; test: Inhibition of recombinant Staphylococcus aureus sortase A deltaN24 transpeptidation expressed in Escherichia coli BL21 (DE3) cells using IsdA64 to 323 as substrate preincubated for 20 mins followed by substrate addition and measured after 1.5 hrs by SDS-PAGE-based assay; in short: as §5
Streptococcus pyogenes = test: Irreversible inhibition of recombinant Streptococcus pyogenes sortase A deltaN81 expressed in Escherichia coli BL21(DE3) cells using Abz-LPATG-Dnp as substrate assessed as increase in Km preincubated for 60 mins followed by substrate addition and measured every 1 min for 15 mins by FRET-based assay; conditions: time 75.0 min; in short: as §2

In the case of `COc1ccc(/C=C/C=C2C(=O)NC(=O)NC2=O)cc1`, the inhibition [1] is reported as “Active”, the Ki [2] is reported as 686 nM and the Activity [3] is reported as “Non-Toxic”. For the same compound, the ΔTm (Staphylococcus aureus [4]) was -0.1 °C, the Activity (Staphylococcus aureus [5]) was “Active” and the IC50 (Sortase A [6]) was 1100 nM. The Activity (Staphylococcus aureus [7]) was “Active”, the IC50 (Sortase A [8]) was 370 nM and the IC50 [9] was 2300 nM. For the same compound, the IC50 [10] was 5880 nM, the MIC (Staphylococcus aureus [11]) was greater than 512 µg/mL and the Ratio [12] was 0.075 µM⁻¹ min⁻¹. For the same compound, the IC50 (Sortase A [13]) was 500 nM, the IC50 (Sortase A [14]) was 2650 nM and the inhibition (Streptococcus pyogenes) was “Active”.
